Measurements: ChEMBL document CHEMBL2321791, “A new cytotoxic quinolone alkaloid and a pentacyclic steroidal glycoside from the stem bark of Crataeva nurvala: study of anti-proliferative and apoptosis inducing property” (Eur J Med Chem, 2013)
Activity calls are given as the source filed them. The calls are words filed in the database; no cut-off is given here.

Key:
[1] = system: PC-3; assay: Cytotoxicity against human PC3 cells; format: functional, cell-based
Method in brief: (§1)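 MTT viability assay. Cells were plated at 3 × 10³ cells/well and treated in triplicate with a range of concentrations, with final DMSO at 0.2%. After 48 h incubation, MTT (0.5 mg/mL) was added for a further 4 h at 37 °C. Formazan was read by optical density at 570 nm and percentage viability calculated.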

[2] = system: MCF7; assay: Cytotoxicity against human MCF7 cells; format: functional, cell-based; method in brief: as §1
[3] = system: HeLa; assay: Cytotoxicity against human HeLa cells; format: functional, cell-based; method in brief: as §1
[4] = system: HeLa; assay: Cell cycle arrest in human HeLa cells assessed as cells at G0 phase at 1 uM measured after 24 hrs by propidium iodide/FACS analysis (reference value: 68.6%); format: functional
[5] = system: HeLa; assay: Cell cycle arrest in human HeLa cells assessed as cells at G1 phase at 1 uM measured after 24 hrs by propidium iodide/FACS analysis (reference value: 14.7%); format: functional
[6] = system: PC-3; assay: Inhibition of colony formation in human PC3 cells at sub-lethal dose measured after 5 days by colony formation assay; format: functional, cell-based
Method in brief: (§2)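 Clonogenic assay. Cells were seeded at 1 × 10³ cells/well in 6-well plates, and the medium was replaced after 24 h. Cells were then exposed to various concentrations of compound, alongside DMSO vehicle, for 5 days at 37 °C in 5% CO₂. Colonies were fixed with 4% paraformaldehyde, stained with 0.5% crystal violet, then counted and averaged over randomly chosen fields (n = 3).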

[7] = system: HeLa; assay: Inhibition of cell migration in human HeLa cells at 50 uM for 24 hrs by wound healing assay; format: functional, cell-based
Method in brief: (§3)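 Wound-healing (scratch) assay. Cells were seeded at 5.5 × 10⁵ cells/well in 6-well plates and grown overnight to a confluent monolayer. After 24 h serum starvation, the monolayer was scratched with a pipette tip, washed with serum-free medium and photographed at 0 h. Cells were then treated for 24 h in 1% serum medium with compound or DMSO vehicle. Scratched area was quantified in three random fields per treatment across three independent experiments.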

[8] = system: HeLa; assay: Cell cycle arrest in human HeLa cells assessed as cells at G1 phase at 50 uM measured after 24 hrs by propidium iodide/FACS analysis (reference value: 14.7%); format: functional
[9] = system: HeLa; assay: Cell cycle arrest in human HeLa cells assessed as cells at G0 phase at 50 uM measured after 24 hrs by propidium iodide/FACS analysis (reference value: 68.6%); format: functional
[10] = system: HeLa; assay: Inhibition of cell migration in human HeLa cells at 80 uM for 24 hrs by wound healing assay; format: functional, cell-based; method in brief: as §3
[11] = system: HeLa; assay: Inhibition of colony formation in human HeLa cells measured after 5 days by colony formation assay; format: functional, cell-based; method in brief: as §2
[12] = system: HeLa; assay: Cytotoxicity against human HeLa cells at 50 uM measured after 48 hrs by MTT assay; format: cell-based; method in brief: as §1
[13] = system: PC-3; assay: Cytotoxicity against human PC3 cells at 50 uM measured after 48 hrs by MTT assay; format: cell-based; details: pc-3, 48 h; method in brief: as §1
[14] = system: PC-3; assay: Inhibition of cell migration in human PC3 cells at 50 uM for 24 hrs by wound healing assay; format: functional, cell-based; method in brief: as §3
[15] = system: MCF7; assay: Inhibition of cell migration in human MCF7 cells at 50 uM for 24 hrs by wound healing assay; format: functional, cell-based; method in brief: as §3
[16] = system: MCF7; assay: Inhibition of cell migration in human MCF7 cells at 80 uM for 24 hrs by wound healing assay; format: functional, cell-based; method in brief: as §3
[17] = system: PC-3; assay: Inhibition of cell migration in human PC3 cells at 80 uM for 24 hrs by wound healing assay; format: functional, cell-based; method in brief: as §3
[18] = system: HeLa; assay: Inhibition of colony formation in human HeLa cells at sub-lethal dose measured after 5 days by colony formation assay; format: functional, cell-based; method in brief: as §2

Row | SMILES | Activity [1] | Activity [2] | Activity [3] | Activity [4] | Activity [5] | Activity [6] | Activity [7] | Activity [8] | Activity [9] | Activity [10] | Activity [11] | Activity [12] | Activity [13] | Activity [14] | Activity [15] | Activity [16] | Activity [17] | Activity [18]
1 | COc1cc(OC)c2c(=O)c(-c3ccccc3)cn(C)c2c1 | inactive | inactive | inactive | – | – | – | – | – | – | – | – | – | – | – | – | – | – | –
2 | COc1cc(OC)c2c(O)c(-c3ccccc3)cnc2c1 | inactive | inactive | inactive | – | – | – | – | – | – | – | – | – | – | – | – | – | – | –
3 | CC[C@@]1(O)C(=O)OCc2c1cc1n(c2=O)Cc2cc3ccccc3nc2-1 [CAMPTOTHECIN] | – | – | – | 68.6% | 17.7% | – | – | – | – | – | – | – | – | – | – | – | – | –
4 | CCn1cc(-c2ccccc2)c(=O)c2c(OC)cc(OC)cc21 [CRATAEMINE] | – | – | – | – | – | Active | Active | 17.2% | 76.8% | Active | Dose-dependent effect | Non-toxic | Non-toxic | Active | inactive | inactive | Active | Active
5 | CC(C)[C@@H]1CC[C@@H](C)[C@H]2[C@@H]1C[C@H]1[C@@H]3CC=C4C[C@@H](O[C@@H]5O[C@H](CO)[C@@H](O)[C@H](O)[C@H]5O)CC[C@]4(C)[C@H]3CC[C@]21C [CRATAENOSIDE] | – | – | – | – | – | Active | Active | 22.5% | 63.5% | Active | Dose-dependent effect | Non-toxic | Non-toxic | Active | inactive | inactive | Active | Active
